OX1R antag-1 = OX1R (HCRTR1) antagonists, primary screen, fluorescence, CHO/OX1R cells, Fluo-8 calcium, orexin A | Orexin/Hypocretin receptor type 1 (Homo sapiens), O43613 | Fluo-8 calcium fluorescence | AID 434989, 2010 | inhibition, % at 5 µM | hit rate 0.43% among 330,000;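 active means inhibition above its plate's threshold, mean inhibition of all tested compounds on the plate plus 3 SD, cut at about 37% in these data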;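 further: 0% = orexin A challenge wells and 100% = SB-334867-A antagonist wells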
Target sequence (O43613 whole entry, looked up): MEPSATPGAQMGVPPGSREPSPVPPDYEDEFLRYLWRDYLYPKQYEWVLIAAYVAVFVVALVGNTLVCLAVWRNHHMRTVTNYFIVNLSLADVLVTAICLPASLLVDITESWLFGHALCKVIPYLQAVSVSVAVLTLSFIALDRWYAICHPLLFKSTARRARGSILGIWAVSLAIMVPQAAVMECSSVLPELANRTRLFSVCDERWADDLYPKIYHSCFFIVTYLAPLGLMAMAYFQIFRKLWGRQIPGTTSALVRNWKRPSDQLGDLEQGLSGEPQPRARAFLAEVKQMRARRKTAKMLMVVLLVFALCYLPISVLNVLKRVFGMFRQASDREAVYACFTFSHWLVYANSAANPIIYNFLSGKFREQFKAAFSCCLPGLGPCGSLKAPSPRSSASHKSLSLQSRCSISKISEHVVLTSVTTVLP
OX1R antag-2 = antagonists of human orexin 1 receptor (OX1R); Orexin/Hypocretin receptor type 1 (Homo sapiens), O43613; OX1R-expressing cells, FRET antagonist read-out; inhibition, % at 6.6 µM; hit rate 1.8% among 330,000; in the data active means inhibition mostly above about 38%, no sharp cut-off; inactive means mostly below about 40%;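 further: 0% = agonist challenge alone and 100% = reference antagonist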
TAAR1 agonist = human TAAR1 agonists, primary screen, Fluo-8 calcium fluorescence, CHO RD-HGA16 cells. hit rate 0.99% among 360,000. Trace amine-associated receptor 1 (Homo sapiens), Q96RJ0. vehicle wells 0%, saturating PEA agonist 100%. activation, % at 3 µM. AID 624467, 2012;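 active means activation above the mean activation of all test compounds in the run plus 3 SD, cut at about 38% in these data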
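Test system: RD-HGA16 (CHO) cells co-expressing Gα16 and hTAAR1; dosing: one-point dosing at 3 µM (nominal); timing: 17-24 h seeding, 75 min 37 °C dye, 30 min RT; signal: kinetic Fluo-8 calcium fluorescence; read-out basis: % activation relative to PEA EC100 response; controls: DMSO and PEA EC100; replicates: n 1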
TAAR1 antagonist = human TAAR1 antagonists, primary screen, Fluo-8 calcium fluorescence, CHO RD-HGA16 cells | hit rate 1.5% among 360,000 | inhibition, % at 3 µM | antagonist;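 active means inhibition above a per-plate cutoff, the mean inhibition of test compounds on that plate plus 3 SD, cut at about 49% in these data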;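 further: 0% = DMSO plus EC80 beta-PEA response and 100% = DMSO alone without agonist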
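System: CHO RD-HGA16 cells bearing hTAAR1. Reagent: EC80 β-phenethylamine stimulus. Schedule: seeding 17-24 h prior, 75-min 37 °C, 30-min RT dye loading. Signal: Fluo-8 intracellular calcium dye fluorescence, real-time kinetic reads. Read-out: % inhibition from peak post-agonist over basal fluorescence ratio. Benchmarks: vehicle wells and EC80 agonist wells. Replicates: n of 1.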
CHO parental Ca = ATP-evoked calcium signal inhibitors, parental CHO, primary screen, counter-screen for OX1R antagonist project, cell-based, fluorescence, Fluo-8 calcium dye; parental CHO-K1, ATP-induced calcium, Fluo-8 fluorescence; inhibition, % at 5.6 µM; hit rate 0.63% among 330,000;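 active means inhibition above that plate's mean sample inhibition plus 3 SD, cut at about 26% in these data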;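 further: 0% = ATP-challenged DMSO wells and 100% = DMSO wells without ATP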
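Test system: untransfected parental CHO cell line; also added: ATP stimulus; dosing: 5.6 µM, single dose; signal: calcium-sensitive Fluo-8 fluorescence; measure: percent inhibition of ATP-evoked calcium rise, normalized to controls; benchmarks: low control ATP plus DMSO, high control DMSO only; replication: one well per compound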
GPR7 antag = GPR7 receptor antagonists, primary screen, cell-based, fluorescence, single concentration; GPR7-expressing cells, fluorescence antagonist assay; inhibition, % at 4.4 µM; hit rate 1.1% among 290,000; AID 1861, 2009; in the data active means inhibition above about 16%, passing the limit was not always enough;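 further: cells stimulated with the agonist NPW; 0% = agonist with vehicle and 100% = vehicle without agonist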
The depositor's hits bear a star. Sampled rows, rich in hits. Any-hit rate of the full collection: about 4.5%.

Results for Cc1ccc(S(=O)(=O)N2CCN(c3ccnc4cc(Cl)ccc34)CC2)cc1 ?
OX1R antag-1: 53*; OX1R antag-2: 31; TAAR1 agonist: 1; TAAR1 antagonist: 45; CHO parental Ca: 56*; GPR7 antag: 14

Results for CCOc1c(O)ccc(/C=C2\SC(=S)NC2=O)c1[N+](=O)[O-] ?
OX1R antag-1: -23; OX1R antag-2: 50*; TAAR1 agonist: 9; TAAR1 antagonist: -5; CHO parental Ca: -4; GPR7 antag: 18

How did Cc1ccc(CN2CCN(C(=O)C3CCCO3)CC2)cc1 (stereo not drawn) do in these assays?
OX1R antag-1: -11; OX1R antag-2: 7; TAAR1 agonist: 2; TAAR1 antagonist: 5; CHO parental Ca: -9; GPR7 antag: 5

What do the screens show for `CN(C)/C=N/c1ncc(C(=O)c2ccc3ccccc3c2)s1`?
OX1R antag-1: -23; OX1R antag-2: 42*; TAAR1 agonist: 8; TAAR1 antagonist: 6; CHO parental Ca: -16; GPR7 antag: 4

What do the screens show for `Cc1ccsc1C(=O)OCC(=O)Nc1sccc1C(N)=O`?
OX1R antag-1: -20; OX1R antag-2: 47; TAAR1 agonist: 42*; TAAR1 antagonist: 24; CHO parental Ca: -11; GPR7 antag: 2

How did CCOC(=O)c1ccc(-n2nc(C)cc2C)cc1 do in these assays?
OX1R antag-1: -17; OX1R antag-2: 0; TAAR1 agonist: -2; TAAR1 antagonist: -11; CHO parental Ca: -3; GPR7 antag: -7

How did C=CCN(C(=O)c1csnn1)C(C(=O)NC1CCCC1)c1ccc(Cl)cc1 (stereo not drawn) do in these assays?
OX1R antag-1: -18; OX1R antag-2: 69*; TAAR1 agonist: -3; TAAR1 antagonist: -5; CHO parental Ca: -15; GPR7 antag: -2

How did O=C(Nc1ccc(Cl)cc1)N1CCC(c2nc(-c3ccccc3Cl)no2)CC1 do in these assays?
OX1R antag-1: 32; OX1R antag-2: 45; TAAR1 agonist: 11; TAAR1 antagonist: 32; CHO parental Ca: 37*; GPR7 antag: 1

Results for Cc1ccc(SCc2c(C(=O)N/N=C/c3ccncc3)nnn2-c2nonc2N)cc1 ?
OX1R antag-1: -11; OX1R antag-2: -4; TAAR1 agonist: 12; TAAR1 antagonist: 50*; CHO parental Ca: -7; GPR7 antag: -3

How did COc1ccc(/C(O)=C2/C(=O)C(=O)N(CCN3CCOCC3)C2c2ccccn2)cc1 (stereo not drawn) do in these assays?
OX1R antag-1: -6; OX1R antag-2: 68*; TAAR1 agonist: 0; TAAR1 antagonist: 3; CHO parental Ca: -3; GPR7 antag: -2

How did Fc1ccc(NCc2nnc(SCc3nnc(-c4ccccc4)o3)n2Cc2ccccc2)cc1 do in these assays?
OX1R antag-1: 73*; OX1R antag-2: 51; TAAR1 agonist: 11; TAAR1 antagonist: 12; CHO parental Ca: 51*; GPR7 antag: -15

Results for O=C(Nc1cccc(S(=O)(=O)NC2=NCCCCC2)c1)c1cc(-c2ccc(Cl)cc2)nc2ccccc12 ?
OX1R antag-1: -9; OX1R antag-2: 27; TAAR1 agonist: 4; TAAR1 antagonist: 33; CHO parental Ca: 3; GPR7 antag: 2

Results for Cc1cc(C)c(S(=O)(=O)/N=C2/C=C(Sc3ncn[nH]3)C(=O)c3ccccc32)cc1C ?
OX1R antag-1: 0; OX1R antag-2: 63*; TAAR1 agonist: 30; TAAR1 antagonist: 45; CHO parental Ca: -6; GPR7 antag: -14

What do the screens show for `CC1CC1C(=O)Nc1cc(C(F)(F)F)ccc1N1CCOCC1` (stereo not drawn)?
OX1R antag-1: -9; OX1R antag-2: 16; TAAR1 agonist: 1; TAAR1 antagonist: -13; CHO parental Ca: -11; GPR7 antag: 11

Results for COc1ccc(N2C(=O)C(Cl)=C(Nc3ccccc3O)C2=O)cc1 ?
OX1R antag-1: -14; OX1R antag-2: 30; TAAR1 agonist: 11; TAAR1 antagonist: 49*; CHO parental Ca: -1; GPR7 antag: 3

How did CC1CCN(c2ccc3c(c2)S(=O)(=O)c2cccc(C(=O)NC4CCCCC4)c2C3=O)CC1 do in these assays?
OX1R antag-1: -1; OX1R antag-2: 31; TAAR1 agonist: 41*; TAAR1 antagonist: 71*; CHO parental Ca: -3

What do the screens show for `O=C(NNC(=S)Nc1ccc(F)cc1)c1cccc([N+](=O)[O-])c1`?
OX1R antag-1: -1; OX1R antag-2: 13; TAAR1 agonist: 4; TAAR1 antagonist: 6; CHO parental Ca: -10; GPR7 antag: -7

What do the screens show for `Nc1ncc(Br)cc1S(=O)(=O)Nc1cc(C(F)(F)F)cc(C(F)(F)F)c1`?
OX1R antag-1: 25; OX1R antag-2: 85*; TAAR1 agonist: 4; TAAR1 antagonist: -28; CHO parental Ca: 25; GPR7 antag: 20

How did Cc1c(NC(=O)c2ccc(=O)oc2)c(=O)n(-c2ccccc2)n1C do in these assays?
OX1R antag-1: -11; OX1R antag-2: 76*; TAAR1 agonist: 1; TAAR1 antagonist: 9; CHO parental Ca: -5; GPR7 antag: -14

How did Clc1ccc2nc(-c3cccc(SC4CCCCC4)c3)c(NCc3ccccc3)n2c1 do in these assays?
OX1R antag-1: -24; OX1R antag-2: 25; TAAR1 agonist: 1; TAAR1 antagonist: 29; CHO parental Ca: -30

What do the screens show for `N#Cc1ccc(Nc2nc(NCc3ccccc3)nc3ccsc23)cc1`?
TAAR1 agonist: 3; TAAR1 antagonist: 28

What do the screens show for `Cc1cccnc1N=O`?
TAAR1 agonist: 0; TAAR1 antagonist: -18

What do the screens show for `O=C(CSc1nc2ncccc2[nH]1)Nc1ccc2c(c1)OCO2`?
OX1R antag-1: -14; OX1R antag-2: 4; TAAR1 agonist: 2; TAAR1 antagonist: -24; CHO parental Ca: -10; GPR7 antag: 6

How did CS(=O)(=O)N1CCN(c2ccccc2NC(=S)NC(=O)c2cccs2)CC1 do in these assays?
OX1R antag-1: -9; OX1R antag-2: -4; TAAR1 agonist: 15; TAAR1 antagonist: 47; CHO parental Ca: -23; GPR7 antag: -10

What do the screens show for `CCCCCCC[C@@H](C/C=C/CCC(=O)O)OC`?
OX1R antag-1: -11; OX1R antag-2: 10; TAAR1 agonist: 0; TAAR1 antagonist: -6; CHO parental Ca: -3

How did CC(=O)Nc1ccc(S(=O)(=O)NC2=C(N3CCN(C)CC3)C(=O)c3ccccc3C2=O)cc1 do in these assays?
OX1R antag-1: -7; OX1R antag-2: 68*; TAAR1 agonist: 2; TAAR1 antagonist: -11; CHO parental Ca: -8; GPR7 antag: -3

How did NNC(=O)c1sccc1OCc1ccc(F)cc1 do in these assays?
OX1R antag-1: -35; OX1R antag-2: 18; TAAR1 agonist: 7; TAAR1 antagonist: 9; CHO parental Ca: -42; GPR7 antag: -5

How did Cc1cn([C@H]2C[C@H](O)[C@@H](CNC(=O)[C@H]3CCC(=O)N3)O2)c(=O)[nH]c1=O do in these assays?
TAAR1 agonist: 1; TAAR1 antagonist: 2
